Bioassay records deposited in PubChem by several laboratories.
This is a sample that favours compounds with a hit; in the whole collection about 2% have one here.
NTR1 ag: NTR1 (human) agonism; P30989; NTR1-U2OS beta-arrestin-GFP spot imaging, agonist mode; activation, % at 20 µM; hit rate 0.17% among 330,000; AID 493036;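 active means activation at or above 40% of the spot to cytoplasm intensity ratio, with at least 20 cells analyzed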;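 further: 0% = DMSO without peptide and 100% = 100 nM NTR1 peptide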
GRK2 inh: human GRK2 inhibition via aptamer displacement. P25098. bead flow cytometry, FAM-aptamer displacement from GRK2. inhibition of aptamer binding, % at 10 µM. hit rate 0.59% among 330,000. AID 488847;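 active means inhibition of aptamer binding above 40%, roughly 3 SD of noise, on plates passing a quality check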;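 further: median bead fluorescence of bound FAM aptamer so fluorescent compounds give negative values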
Lipid droplet: hepatic lipid droplet formation modulation; AML12 mouse hepatocytes, oleate lipid droplets, BODIPY imaging; inhibition, % at 6.5 µM; hit rate 0.4% among 240,000; AID 1656;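 active means lipid droplet intensity inhibited by at least 50%, with more than 500 cells counted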
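material = mouse AML12 hepatocyte cell line, fixed after treatment | also added = 100 µM oleic acid challenge | doses = compound at 6.5 µM only | schedule = overnight exposure | technique = Image-based BODIPY and DAPI two-channel analysis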
Beta2AR agonist: activates human beta-2 adrenergic receptor causing internalization; P07550; Am2.2-beta2AR cells, FAP receptor internalization, flow cytometry; response, % (no concentration beside the values); hit rate 0.43% among 340,000; AID 504454;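 active means response above a set limit, near 3 SD of response in nonfluorescent compounds, cut at about 42% in these data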
Target sequence (P07550 whole entry, looked up): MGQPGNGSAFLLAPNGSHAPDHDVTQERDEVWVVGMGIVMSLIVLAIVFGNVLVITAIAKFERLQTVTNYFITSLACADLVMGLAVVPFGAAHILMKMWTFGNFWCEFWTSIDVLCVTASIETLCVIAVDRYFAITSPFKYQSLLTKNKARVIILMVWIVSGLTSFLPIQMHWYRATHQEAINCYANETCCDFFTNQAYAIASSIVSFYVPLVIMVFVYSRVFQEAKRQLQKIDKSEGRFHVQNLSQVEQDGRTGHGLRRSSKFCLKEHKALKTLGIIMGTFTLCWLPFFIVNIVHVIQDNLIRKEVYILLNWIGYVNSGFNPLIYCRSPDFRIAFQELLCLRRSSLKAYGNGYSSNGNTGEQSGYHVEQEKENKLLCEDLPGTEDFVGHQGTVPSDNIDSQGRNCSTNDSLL
Arr AP2 block: inhibitors of human beta-arrestin and AP2 interaction; FITC-arrestin peptide / GST-AP2 beads, flow cytometry; AP2 beta2 appendage carries R879A mutation; inhibition, % at 10 µM; hit rate 0.31% among 340,000;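 active means inhibition above a set limit, near 3 SD of compounds lacking own fluorescence, cut at about 54% in these data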;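 further: plate controls were DMSO wells for no effect and 5 µM unlabelled arrestin peptide for full effect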
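System: GST-AP2 R879A glutathione beads | Also added: FITC-arrestin peptide, 50 nM | Times: 12 min plus 1 h, RT | Signal: Bead flow cytometry, FITC channel | Buffer or medium: PBS with 0.05% Tween 20 and 0.1% BSA | Read-out basis: Percent drop in bead-associated FITC signal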
TAG inh: inhibitors of triacylglycerol accumulation | H9c2 cells, Nile Red lipid (TAG) fluorescence; cells loaded with 200 µM oleic acid | inhibition, % at 12.5 µM | hit rate 0.66% among 230,000;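 active means pattern-corrected inhibition of lipid staining of at least 50% with the nuclear-stain viability signal not falling by more than 50%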;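 further: 0% = DMSO wells and 100% = triacsin C control wells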
Hep lipid conf: confirmation of inhibitors of hepatic lipid droplet formation. shares compounds with Lipid droplet. AML12 mouse hepatocytes, BODIPY lipid droplet imaging; droplets induced with 100 µM oleic acid. inhibition, % at 5.2 µM. hit rate 65% among 870. AID 463183;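 active means inhibition of lipid droplet metric at least 50%, with more than 300 cells in each of four replicates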;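 further: plate controls were DMSO with oleic acid for no effect and 5 µM Triacsin-C for full effect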
AML12 cytotox: toxic to AML12 mouse hepatocytes in counter-screen. shares compounds with Lipid droplet. DAPI nuclear morphology cytotoxicity imaging; stronger effect = higher value; cells fed 100 µM oleate overnight. z-score at 5 µM. hit rate 3% among 870. AID 463200; in the data active means z-score above about 6.3;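 further: compound exposure lasted overnight at 37 °C before fixation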
AML12 tox ATP: AML12 hepatocyte cytotoxicity, confirmed. shares compounds with Lipid droplet. AML12 mouse hepatocyte viability, ATP luminescence; cells loaded with 100 µM oleic acid. cytotoxicity, % at 50 µM. 530 tested, under 10 active;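 active means cytotoxicity above 50% in each of four replicates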;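 further: compound exposure lasted overnight at 37 °C before the ATP read; 0% = DMSO-treated cells and 100% = wells with no cells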
The depositor's hits bear a star; i = inactive; nt = not tested or not shown.

SMILES	NTR1 ag	GRK2 inh	Lipid droplet	Beta2AR agonist	Arr AP2 block	TAG inh	Hep lipid conf	AML12 cytotox	AML12 tox ATP
Cc1ccc(S(=O)(=O)N2CCCCC2)cc1C(=O)N(C)CCOc1ccccc1	2	0	62*	-10	1	-10	-9	1.8	nt
Cc1cc(O)c(C)c(O)c1/C=N/NC(=O)c1cccnc1	1	8	59*	2	23	nt	0	-1.1	nt
Cc1ccc(CNC(=O)c2ccc3nc4[nH]c5ccccc5c4nc3c2)cc1	nt	nt	55*	nt	nt	nt	91*	-0.28	nt
CCNC(=S)N1CCc2cc(OC)c(OC)cc2C1COc1ccccc1OC (configuration not stated)	1	0	62*	-2	9	26	93*	-0.38	3
O=C(CN1CCN(S(=O)(=O)N2CCOCC2)CC1)Nc1cc(Cl)cc(Cl)c1	3	26	6	19	33	nt	nt	nt	nt
COc1ccc(Cl)cc1NC(=O)CN1C(=O)NC2(CCCC2)C1=O	0	0	88*	0	1	nt	91*	0.56	15
COc1cccc(/C(C)=N/NC(=O)Cc2c(C)[nH][nH]c2=O)c1	0	0	63*	4	4	nt	26	0.32	nt
CC(C)(C)c1cc(Br)c(O)c(N=Nc2ccc(S(=O)(=O)N3CCOCC3)cc2)c1	5	6	56*	-14	11	85*	102*	-0.35	18
Cn1c(N)c(C(=O)COC(=O)c2cc3ccccc3cc2O)c(=O)n(C)c1=O	4	1	nt	14	-9	-6	nt	nt	nt
COc1cc(-c2cc(-c3ccc(N)cc3)[nH]c(=O)c2C#N)cc(OC)c1OC	-2	0	8	-28	4	-26	nt	nt	nt
CC1(c2ccccc2)CC(C)(C)N(C(=O)C2CCCO2)c2ccccc21 (configuration not stated)	3	7	-16	5	12	nt	nt	nt	nt
CCOc1ccc(C(=O)Nc2ccc(NC(=S)NC(=O)CC)cc2)cc1Cl	5	0	50*	2	5	nt	102*	0.14	7
O=C(CSc1nc2ccc(Nc3nc(N4CCOCC4)nc(N4CCOCC4)n3)cc2s1)N1CCOCC1	2	0	-1	15	3	nt	nt	nt	nt
CCOC(=O)C1(C)CCN1C(=O)c1ccc(C(=O)OC)cc1 (configuration not stated)	nt	nt	nt	nt	nt	1	nt	nt	nt
O=C(Nc1ccc2c(c1)OCO2)c1cc(C2CCCCN2C(=O)CCc2ccccc2)on1 (configuration not stated)	nt	nt	nt	nt	nt	-4	nt	nt	nt
CCOc1ccc(CCNC(=O)C2CCN(S(=O)(=O)N3CC(C)CC(C)C3)CC2)cc1OCC (configuration not stated)	2	0	82*	2	13	nt	5	-0.36	nt
Cn1c(=O)c2c(ncn2CC(=O)OCC(=O)c2ccc(OC(F)F)cc2OC(F)F)n(C)c1=O	nt	nt	nt	nt	nt	5	nt	nt	nt
CCOc1ccc(CCNC(=O)CN2CCN(Cc3ccc(F)cc3)C2=O)cc1OCC	0	0	69*	-3	-10	33	104*	-0.21	13
COc1ccc(C(=O)Nc2ccc(C)c(S(=O)(=O)N3CCOCC3)c2)cc1S(=O)(=O)N1CCCC1	nt	nt	nt	5	8	4	nt	nt	nt
CCC(CC)c1nnc(NC(=O)CS(=O)(=O)c2ccccc2)s1	-2	1	0	-3	-4	nt	nt	nt	nt
Cc1ccc(-c2[nH]c3ccccc3c2SCCNC(=O)c2ccc(S(=O)(=O)N3CCOCC3)cc2)cc1	-2	1	54*	-3	1	5	91*	-0.72	1
Cc1cc(NC(=O)COC(=O)COc2ccc3c4c(c(=O)oc3c2)CCC4)no1	1	4	30	4	7	10	nt	nt	nt
O=C(CCCN1C(=O)C(c2ccccc2)Oc2cccnc21)Nc1ccccc1Cl (configuration not stated)	0	0	-2	-2	2	nt	nt	nt	nt
N#C/C(=C\c1c(N2CCC(C(N)=O)CC2)nc2ccccn2c1=O)C(=O)NC1CCCCC1	2	3	-7	-9	-6	nt	nt	nt	nt
COc1ccc(Cl)cc1CNCCCSc1ncccn1	0	0	50*	-1	0	7	20	0.24	nt
SMILES	NTR1 ag	GRK2 inh	Lipid droplet	Beta2AR agonist	Arr AP2 block	TAG inh	Hep lipid conf	AML12 cytotox	AML12 tox ATP
CCOc1ccc(CCNC(=O)c2cccs2)cc1OCC	0	3	76*	8	-3	nt	100*	-0.45	8
O=C(NCCOc1ccccc1)c1cc([N+](=O)[O-])ccc1N1CCOCC1	0	2	nt	-4	2	44	nt	nt	nt
COc1ccccc1CNS(=O)(=O)c1ccc2c(c1)CC(C)N2C(=O)C1CCC1 (configuration not stated)	2	0	64*	-18	-3	nt	99*	0.084	21
COc1ccc(CNC(=O)[C@H](C)NC(=O)C2CCN(C(=O)[C@@H](N)Cc3ccccc3)CC2)cc1	2	4	-6	-5	-1	nt	nt	nt	nt
Cc1ccc(S(=O)(=O)N2CCOCC2)cc1C(=O)N(C)CCOc1ccc(Cl)cc1	2	0	9	-5	-7	-19	nt	nt	nt
Cc1oc2ccc(OCc3ccc(F)cc3Cl)cc2c1C(=O)O	2	2	57*	-8	7	5	36	-1	nt
CCn1cc(C(=O)NCCCN(CC(C)C)CC(C)C)c(=O)c2cc(S(=O)(=O)N(C)C3CCCCC3)ccc21	8	2	69*	9	-5	nt	24	-0.027	nt
COc1ccc2c(c1)c(CC(=O)Nc1ccc(C(C)=O)cc1)c(C)n2C(=O)c1ccc(Cl)cc1	-2	0	73*	-9	8	nt	77*	-0.59	5
COc1ccc(CCNC(=O)c2cccs2)cc1OC	1	5	2	2	25	-1	nt	nt	nt
CCCCCCNC(=O)c1cn(CC)c2cc(N3CCN(C)CC3)c(F)cc2c1=O	5	0	53*	17	-1	nt	27	0.62	nt
CN1CC(=O)Nc2ccc([N+](=O)[O-])cc2C1=O	0	0	91*	2	2	nt	26	-1.2	nt
CCCOc1ccc(C2=NNC(c3cccs3)=Nc3ccc(OC)cc32)cc1	9	5	52*	-14	3	10	50	0.17	nt
CCOc1ncccc1C(=O)OC(C)C(=O)Nc1ccc(CC)cc1 (configuration not stated)	1	1	53*	2	9	26	97*	-0.59	16
Cc1ccc(S(=O)(=O)NNC(=O)Nc2ccc([N+](=O)[O-])cc2)c(C)c1	-1	0	17	-1	-12	-12	nt	nt	nt
COc1cccc(-c2cc(C(=O)Nc3ccc([N+](=O)[O-])cn3)c3ccccc3n2)c1	4	20	57*	4	1	nt	75*	-0.6	12
CCCN1C(=O)/C(=C/c2c(N3CCNC(=O)C3CC(=O)OCC)nc3c(C)cccn3c2=O)SC1=S (configuration not stated)	0	0	74*	i	5	-40	58*	0.065	nt
Cc1cc(O)ccc1C1(c2ccc(O)cc2C)OC(=O)c2ccccc21	6	0	-21	8	0	-9	nt	nt	nt
